Square brackets hold non-standard residues; d marks the D form. Peptide text beside a SMILES is read from it. dPhe(4-Cl) = N[C@H](Cc1ccc(Cl)cc1)C(=O)O; d2Nal = N[C@H](Cc1ccc2ccccc2c1)C(=O)O
Assays:
Type in all cases: functional
Rattus norvegicus [1] = organism: Rattus norvegicus; assay: Percent anti-ovulatory activity in Sprague-Dawley rats against percent of 8 rats that did not ovulate at dose 50 microg
Outline: (§1)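 Antiovulatory activity was tested in Sprague-Dawley rats using the standard rat antiovulatory assay. Analogues were given in a 40% propylene glycol-saline vehicle at the stated microgram dose. The value is the percentage of the (n) rats in each group in which ovulation was blocked.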

Rattus norvegicus [2] = organism: Rattus norvegicus; assay: Percent anti-ovulatory activity in Sprague-Dawley rats against percent of 13 rats that did not ovulate at dose 0.5 microg; outline: as §1
Rattus norvegicus [3] = organism: Rattus norvegicus; assay: Percent anti-ovulatory activity in Sprague-Dawley rats against percent of 7 rats that did not ovulate at dose 3 microg; outline: as §1
Rattus norvegicus [4] = organism: Rattus norvegicus; assay: Percent anti-ovulatory activity in Sprague-Dawley rats against percent of 9 rats that did not ovulate at dose 1 microg; outline: as §1
Rattus norvegicus [5] = organism: Rattus norvegicus; assay: Percent anti-ovulatory activity in Sprague-Dawley rats against percent of 10 rats that did not ovulate at dose 0.5 microg; outline: as §1
Rattus norvegicus [6] = organism: Rattus norvegicus; assay: Percent anti-ovulatory activity in Sprague-Dawley rats against percent of 8 rats that did not ovulate at dose 3 microg; outline: as §1
Rattus norvegicus [7] = organism: Rattus norvegicus; assay: Percent anti-ovulatory activity in Sprague-Dawley rats against percent of 10 rats that did not ovulate at dose 3 ug; outline: as §1
Rattus norvegicus [8] = organism: Rattus norvegicus; assay: Percent anti-ovulatory activity in Sprague-Dawley rats against percent of 13 rats that did not ovulate at dose 7.5 microg; outline: as §1
Rattus norvegicus [9] = organism: Rattus norvegicus; assay: Percent anti-ovulatory activity in Sprague-Dawley rats against percent of 10 rats that did not ovulate at dose 1 ug; outline: as §1
Rattus norvegicus [10] = organism: Rattus norvegicus; assay: Percent anti-ovulatory activity in Sprague-Dawley rats against percent of 11 rats that did not ovulate at dose 3 microg; outline: as §1
Rattus norvegicus [11] = organism: Rattus norvegicus; assay: Percent anti-ovulatory activity in Sprague-Dawley rats against percent of 5 rats that did not ovulate at dose 1 microg; outline: as §1
Rattus norvegicus [12] = organism: Rattus norvegicus; assay: Percent anti-ovulatory activity in Sprague-Dawley rats against percent of 10 rats that did not ovulate at dose 50 microg; outline: as §1
Rattus norvegicus [13] = organism: Rattus norvegicus; assay: Percent anti-ovulatory activity in Sprague-Dawley rats against percent of 8 rats that did not ovulate at dose 1 microg; outline: as §1
Rattus norvegicus [14] = organism: Rattus norvegicus; assay: Percent anti-ovulatory activity in Sprague-Dawley rats against percent of 9 rats that did not ovulate at dose 3 microg; outline: as §1
Rattus norvegicus [15] = organism: Rattus norvegicus; assay: Percent anti-ovulatory activity in Sprague-Dawley rats against percent of 10 rats that did not ovulate at dose 3 microg; outline: as §1
Rattus norvegicus [16] = organism: Rattus norvegicus; assay: Percent anti-ovulatory activity in Sprague-Dawley rats against percent of 11 rats that did not ovulate at dose 1 microg; outline: as §1
Rattus norvegicus [17] = organism: Rattus norvegicus; assay: Percent anti-ovulatory activity in Sprague-Dawley rats against percent of 12 rats that did not ovulate at dose 3 microg; outline: as §1
Rattus norvegicus [18] = organism: Rattus norvegicus; assay: Percent anti-ovulatory activity in Sprague-Dawley rats against percent of 11 rats that did not ovulate at dose 0.5 ug; outline: as §1
Rattus norvegicus [19] = organism: Rattus norvegicus; assay: Percent anti-ovulatory activity in Sprague-Dawley rats against percent of 13 rats that did not ovulate at dose 1 ug; outline: as §1
Rattus norvegicus [20] = organism: Rattus norvegicus; assay: Percent anti-ovulatory activity in Sprague-Dawley rats against percent of 10 rats that did not ovulate at dose 1 microg; outline: as §1

CC(=O)N[C@H](Cc1ccc2ccccc2c1)C(=O)N[C@@H]1CSSC[C@@H](C(=O)N[C@@H](CCCN=C(N)N)C(=O)N2CCC[C@H]2C(=O)N[C@H](C)C(N)=O)NC(=O)[C@@H](CCCN=C(N)N)NC(=O)[C@H](Cc2ccc(O)cc2)NC(=O)[C@H](CO)NC(=O)[C@@H](Cc2c[nH]c3ccccc23)NC1=O
Activity (Rattus norvegicus [1]): 0%

CC(=O)N[C@H](Cc1ccc2ccccc2c1)C(=O)N[C@H](Cc1ccc(Cl)cc1)C(=O)N[C@H](Cc1c[nH]c2ccccc12)C(=O)N[C@@H](CO)C(=O)N[C@@H](Cc1ccc(O)cc1)C(=O)N[C@H](CCCN=C(N)N)C(=O)N[C@@H](Cc1ccc(O)cc1)C(=O)N[C@@H](CCCN=C(N)N)C(=O)N1CCC[C@H]1C(=O)N[C@H](C)C(N)=O
Activity (Rattus norvegicus [2]): 31%
Activity (Rattus norvegicus [3]): 100%
Activity (Rattus norvegicus [4]): 89%

CC(=O)N[C@H](Cc1ccc2ccccc2c1)C(=O)N[C@H](Cc1ccc(Cl)cc1)C(=O)N[C@H](Cc1c[nH]c2ccccc12)C(=O)N[C@H]1CSSC[C@@H](C(=O)N[C@@H](CCCN=C(N)N)C(=O)N2CCC[C@H]2C(=O)N[C@H](C)C(N)=O)NC(=O)[C@@H](CCCN=C(N)N)NC(=O)[C@H](Cc2ccc(O)cc2)NC1=O
Activity (Rattus norvegicus [1]): 0%

CC(=O)N[C@H](Cc1ccc2ccccc2c1)C(=O)N[C@H](Cc1ccc2ccccc2c1)C(=O)N[C@H](Cc1c[nH]c2ccccc12)C(=O)N[C@@H](CO)C(=O)N[C@@H](Cc1ccc(O)cc1)C(=O)N[C@H](CCCN=C(N)N)C(=O)N[C@@H](Cc1ccc(O)cc1)C(=O)N[C@@H](CCCN=C(N)N)C(=O)N1CCC[C@H]1C(=O)N[C@H](C)C(N)=O
Activity (Rattus norvegicus [4]): 11%

CC(=O)N[C@H](Cc1ccc2ccccc2c1)C(=O)N[C@H](Cc1ccc(Cl)cc1)C(=O)N[C@H](Cc1c[nH]c2ccccc12)C(=O)N[C@@H](CO)C(=O)N[C@@H](Cc1ccc(O)cc1)C(=O)N[C@H](CCCN=C(N)N)C(=O)N[C@@H](Cc1c[nH]c2ccccc12)C(=O)N[C@@H](CCCN=C(N)N)C(=O)N1CCC[C@H]1C(=O)N[C@H](C)C(N)=O
Activity (Rattus norvegicus [5]): 10%
Activity (Rattus norvegicus [6]): 85%

CC(=O)N[C@H](Cc1ccc2ccccc2c1)C(=O)N[C@H](Cc1ccc(Cl)cc1)C(=O)N[C@H](Cc1c[nH]c2ccccc12)C(=O)N[C@@H](CO)C(=O)N[C@@H](Cc1ccc(O)cc1)C(=O)N[C@H](CCCN=C(N)N)C(=O)N[C@H](C(=O)N[C@@H](CCCN=C(N)N)C(=O)N1CCC[C@H]1C(=O)N[C@H](C)C(N)=O)[C@@H](C)O
Activity (Rattus norvegicus [7]): 20%

CC(=O)N[C@H](Cc1ccc2ccccc2c1)C(=O)N[C@H](Cc1ccc(Cl)cc1)C(=O)N[C@H](Cc1c[nH]c2ccccc12)C(=O)N[C@@H](CO)C(=O)N[C@@H](Cc1ccc(O)cc1)C(=O)N[C@H](CCCN=C(N)N)C(=O)N[C@@H](CCCCN)C(=O)N[C@@H](CCCN=C(N)N)C(=O)N1CCC[C@H]1C(=O)N[C@H](C)C(N)=O
Activity (Rattus norvegicus [8]): 0%

CC(=O)N[C@H](Cc1ccc2ccccc2c1)C(=O)N[C@H](Cc1ccc(Cl)cc1)C(=O)N[C@H](Cc1c[nH]c2ccccc12)C(=O)N[C@@H](CO)C(=O)N[C@@H](Cc1ccc(O)cc1)C(=O)N[C@H](CCCN=C(N)N)C(=O)N[C@@H](Cc1ccc(C)cc1)C(=O)N[C@@H](CCCN=C(N)N)C(=O)N1CCC[C@H]1C(=O)N[C@H](C)C(N)=O
Activity (Rattus norvegicus [4]): 22%

CC(=O)N[C@H](Cc1ccc2ccccc2c1)C(=O)N[C@H](Cc1ccc(Cl)cc1)C(=O)N[C@H](Cc1c[nH]c2ccccc12)C(=O)N[C@@H](CO)C(=O)N[C@@H](Cc1ccc(O)cc1)C(=O)N[C@H](CCCN=C(N)N)C(=O)N[C@@H](Cc1ccc(F)cc1)C(=O)N[C@@H](CCCN=C(N)N)C(=O)N1CCC[C@H]1C(=O)N[C@H](C)C(N)=O
Activity (Rattus norvegicus [6]): 75%
Activity (Rattus norvegicus [9]): 0%

CC(=O)N[C@H](Cc1ccc2ccccc2c1)C(=O)N[C@H](Cc1ccc(Cl)cc1)C(=O)N[C@H](Cc1c[nH]c2ccccc12)C(=O)N[C@@H](CO)C(=O)N[C@@H](Cc1ccc(O)cc1)C(=O)N[C@H](CCCN=C(N)N)C(=O)N[C@@H](Cc1c(F)c(F)c(F)c(F)c1F)C(=O)N[C@@H](CCCN=C(N)N)C(=O)N1CCC[C@H]1C(=O)N[C@H](C)C(N)=O
Activity (Rattus norvegicus [10]): 100%
Activity (Rattus norvegicus [11]): 20%

CC(=O)N[C@H](Cc1ccc2ccccc2c1)C(=O)N[C@H](Cc1ccc(Cl)cc1)C(=O)N[C@@H]1CSSC[C@@H](C(=O)N[C@@H](CCCN=C(N)N)C(=O)N2CCC[C@H]2C(=O)N[C@H](C)C(N)=O)NC(=O)[C@@H](CCCN=C(N)N)NC(=O)[C@H](Cc2ccc(O)cc2)NC(=O)[C@H](CO)NC1=O
Activity (Rattus norvegicus [12]): 0%

CC(=O)N[C@H](Cc1ccc2ccccc2c1)C(=O)N[C@H](Cc1ccc(Cl)cc1)C(=O)N[C@H](Cc1c[nH]c2ccccc12)C(=O)N[C@@H](CO)C(=O)N[C@@H](Cc1ccc(O)cc1)C(=O)N[C@H](CCCN=C(N)N)C(=O)N(C)[C@@H](Cc1ccccc1)C(=O)N[C@@H](CCCN=C(N)N)C(=O)N1CCC[C@H]1C(=O)N[C@H](C)C(N)=O
Activity (Rattus norvegicus [13]): 13%
Activity (Rattus norvegicus [14]): 11%

CC(=O)N[C@H](Cc1ccc2ccccc2c1)C(=O)N[C@H](Cc1ccc(Cl)cc1)C(=O)N[C@H](Cc1c[nH]c2ccccc12)C(=O)N[C@@H](CO)C(=O)N[C@@H](Cc1ccc(O)cc1)C(=O)N[C@H](CCCN=C(N)N)C(=O)N[C@@H](Cc1ccc2ccccc2c1)C(=O)N[C@@H](CCCN=C(N)N)C(=O)N1CCC[C@H]1C(=O)N[C@H](C)C(N)=O
Activity (Rattus norvegicus [5]): 0%
Activity (Rattus norvegicus [15]): 100%

CC(=O)N[C@H](Cc1ccc2ccccc2c1)C(=O)N[C@H](Cc1ccc(Cl)cc1)C(=O)N[C@H](Cc1c[nH]c2ccccc12)C(=O)N[C@@H](CO)C(=O)N[C@@H](Cc1ccc(O)cc1)C(=O)N[C@H](CCCN=C(N)N)C(=O)N[C@@H](Cc1ccc(Cl)cc1)C(=O)N[C@@H](CCCN=C(N)N)C(=O)N1CCC[C@H]1C(=O)N[C@H](C)C(N)=O
Activity (Rattus norvegicus [16]): 9%
Activity (Rattus norvegicus [17]): 100%

CC(=O)N[C@H](Cc1ccc2ccccc2c1)C(=O)N[C@H](Cc1ccc(Cl)cc1)C(=O)N[C@H](Cc1c[nH]c2ccccc12)C(=O)N[C@@H](CO)C(=O)N[C@H]1CSSC[C@@H](C(=O)N[C@@H](CCCN=C(N)N)C(=O)N2CCC[C@H]2C(=O)N[C@H](C)C(N)=O)NC(=O)[C@@H](CCCN=C(N)N)NC1=O
Activity (Rattus norvegicus [1]): 0%

CC(=O)N[C@H](Cc1ccc2ccccc2c1)C(=O)N[C@H](Cc1ccc2ccccc2c1)C(=O)N[C@H](Cc1c[nH]c2ccccc12)C(=O)N[C@@H](CO)C(=O)N[C@@H](Cc1ccc(O)cc1)C(=O)N[C@H](CCCN=C(N)N)C(=O)N[C@@H](CC(C)C)C(=O)N[C@@H](CCCN=C(N)N)C(=O)N1CCC[C@H]1C(=O)N[C@H](C)C(N)=O
Activity (Rattus norvegicus [16]): 0%

CC(=O)N[C@H](Cc1ccc2ccccc2c1)C(=O)N[C@H](Cc1ccc(Cl)cc1)C(=O)N[C@H](Cc1c[nH]c2ccccc12)C(=O)N[C@@H](CO)C(=O)N[C@@H](Cc1ccc(O)cc1)C(=O)N[C@H](CCCN=C(N)N)C(=O)N[C@@H](Cc1ccccc1)C(=O)N[C@@H](CCCN=C(N)N)C(=O)N1CCC[C@H]1C(=O)N[C@H](C)C(N)=O (Ac-[d2Nal][dPhe(4-Cl)][dW]SY[dR]FRP[dA]-NH2)
Activity (Rattus norvegicus [18]): 64%

CC(=O)N[C@H](Cc1ccc2ccccc2c1)C(=O)N[C@H](Cc1ccc(Cl)cc1)C(=O)N[C@H](Cc1c[nH]c2ccccc12)C(=O)N[C@@H](CO)C(=O)N[C@@H](Cc1ccc(O)cc1)C(=O)N[C@H](CCCN=C(N)N)C(=O)N[C@@H](CC(C)C)C(=O)N[C@@H](CCCN=C(N)N)C(=O)N1CCC[C@H]1C(=O)N[C@H](C)C(N)=O (Ac-[d2Nal][dPhe(4-Cl)][dW]SY[dR]LRP[dA]-NH2)
Activity (Rattus norvegicus [14]): 100%
Activity (Rattus norvegicus [19]): 77%

CC(=O)N[C@H](Cc1ccc(Cl)cc1)C(=O)N[C@H](Cc1ccc(Cl)cc1)C(=O)N[C@H](Cc1c[nH]c2ccccc12)C(=O)N[C@@H](CO)C(=O)N[C@@H](Cc1ccc(O)cc1)C(=O)N[C@H](CCCN=C(N)N)C(=O)N[C@@H](Cc1ccccc1)C(=O)N[C@@H](CCCN=C(N)N)C(=O)N1CCC[C@H]1C(=O)N[C@H](C)C(N)=O (Ac-[dPhe(4-Cl)][dPhe(4-Cl)][dW]SY[dR]FRP[dA]-NH2)
Activity (Rattus norvegicus [20]): 20%
